Calls of active or inactive are those of the source. The calls are words filed in the database; no cut-off is given here.
Legend:
Cannabinoid receptor 2 [1] = target: T1, Cannabinoid receptor 2 (Homo sapiens, UniProt P34972); assay: Inverse agonist activity at N-terminal HA-tagged human CB2 receptor expressed in HEK293 cells transfected with YFP-Epac-RLuc assessed as increase in forskolin-stimulated cAMP level by BRET assay; assay type: functional, cell-based
In short: (§1)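 BRET cAMP biosensor read-out in HEK293 cells expressing HA-tagged human CB1 or CB2, with forskolin stimulation (5 µM). Concentration-response curves; area-under-curve values normalised to forskolin alone = 100% and basal = 0%. EC50 taken for agonists and IC50 for inverse agonists. Mean of at least three independent experiments, each point in duplicate.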

Cannabinoid receptor 1 [2] = target: T2, Cannabinoid receptor 1 (Homo sapiens, UniProt P21554); assay: Displacement of [3H]CP55,940 from N-terminal HA-tagged human CB1 receptor expressed in HEK293 cell membranes at 10 uM after 1 hr by microbeta scintillation counting method relative to control
T2 sequence (P21554 whole entry): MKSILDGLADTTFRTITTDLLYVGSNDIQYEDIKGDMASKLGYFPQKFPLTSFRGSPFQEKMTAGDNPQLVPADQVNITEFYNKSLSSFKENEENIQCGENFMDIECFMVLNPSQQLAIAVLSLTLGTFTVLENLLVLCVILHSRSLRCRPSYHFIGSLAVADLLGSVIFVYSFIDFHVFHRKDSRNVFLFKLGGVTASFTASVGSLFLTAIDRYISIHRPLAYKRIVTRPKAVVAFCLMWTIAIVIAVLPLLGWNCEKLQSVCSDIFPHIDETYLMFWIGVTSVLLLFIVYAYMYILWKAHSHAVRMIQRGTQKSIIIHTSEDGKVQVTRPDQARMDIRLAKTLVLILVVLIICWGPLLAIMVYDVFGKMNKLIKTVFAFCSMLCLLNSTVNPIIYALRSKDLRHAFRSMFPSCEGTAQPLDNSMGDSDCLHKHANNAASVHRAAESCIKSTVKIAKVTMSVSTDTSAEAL
In short: (§2)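 Single-point competition screen against [3H]CP55,940 in HEK293 cells over-expressing 3HA-tagged hCB2 or hCB1. Compounds giving more than 50% displacement went on to full concentration-response curves.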

Cannabinoid receptor 1 [3] = target: T2, Cannabinoid receptor 1; assay: Displacement of [3H]CP55,940 from N-terminal HA-tagged human CB1 receptor expressed in HEK293 cell membranes after 1 hr by microbeta scintillation counting method; details: read-out: Ki
HEK293 [4] = assay: Effect on forskolin-stimulated cAMP level in HEK293 cells at 1 uM by BRET assay relative to control; assay type: ADME, cell-based; details: human, hek293, 1 µM
In short: (§3)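 Wild-type HEK293 cells lacking transfected receptor, tested at 10 µM and 1 µM. Forskolin-stimulated cAMP measured by BRET as a check that responses are receptor-mediated.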

Cannabinoid receptor 1 [5] = target: T2, Cannabinoid receptor 1; assay: Agonist activity at N-terminal HA-tagged human CB1 receptor expressed in HEK293 cells transfected with YFP-Epac-RLuc assessed as decrease in forskolin-stimulated cAMP level at 10 uM by BRET assay; assay type: functional, cell-based
In short: (§4)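 Single-concentration screen at 10 µM in CB receptor-expressing HEK293 cells, run with and without CP55,940 as reference agonist. Forskolin-stimulated cAMP read by BRET biosensor. A fall in cAMP is scored as agonism and a rise as inverse agonism.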

Cannabinoid receptor 2 [6] = target: T1, Cannabinoid receptor 2; assay: Displacement of [3H]CP55,940 from N-terminal HA-tagged human CB2 receptor expressed in HEK293 cell membranes after 1 hr by microbeta scintillation counting method; details: read-out: Ki
Cannabinoid receptor 2 [7] = target: T1, Cannabinoid receptor 2; assay: Inverse agonist activity at N-terminal HA-tagged human CB2 receptor expressed in HEK293 cells transfected with YFP-Epac-RLuc assessed as increase in forskolin-stimulated cAMP level by BRET assay relative to control; assay type: functional, cell-based; in short: as §1
Cannabinoid receptor 1 [8] = target: T2, Cannabinoid receptor 1; assay: Agonist activity at N-terminal HA-tagged human CB1 receptor expressed in HEK293 cells transfected with YFP-Epac-RLuc assessed as decrease in forskolin-stimulated cAMP level by BRET assay relative to control; assay type: functional, cell-based; in short: as §1
Cannabinoid receptor 2 [9] = target: T1, Cannabinoid receptor 2; assay: Inverse agonist activity at N-terminal HA-tagged human CB2 receptor expressed in HEK293 cells transfected with YFP-Epac-RLuc assessed as increase in forskolin-stimulated cAMP level at 10 uM by BRET assay; assay type: functional, cell-based
Cannabinoid receptor 2 [10] = target: T1, Cannabinoid receptor 2; assay: Displacement of [3H]CP55,940 from N-terminal HA-tagged human CB2 receptor expressed in HEK293 cell membranes at 10 uM after 1 hr by microbeta scintillation counting method relative to control; in short: as §2
HEK293 [11] = assay: Effect on forskolin-stimulated cAMP level in HEK293 cells at 10 uM by BRET assay relative to control; assay type: ADME, cell-based; details: human, hek293, 10 µM; in short: as §3
Cannabinoid receptor 1 [12] = target: T2, Cannabinoid receptor 1; assay: Activity at N-terminal HA-tagged human CB1 receptor expressed in HEK293 cells transfected with YFP-Epac-RLuc assessed as effect on forskolin-stimulated cAMP level by BRET assay; assay type: functional, cell-based; in short: as §1
Cannabinoid receptor 1 [13] = target: T2, Cannabinoid receptor 1; assay: Activity at N-terminal HA-tagged human CB1 receptor expressed in HEK293 cells transfected with YFP-Epac-RLuc assessed as effect on forskolin-stimulated cAMP level by BRET assay relative to control; assay type: functional, cell-based; in short: as §1
[14] = target: Proprotein convertase subtilisin/kexin type 9 (Homo sapiens) (UniProt Q8NBP7); assay: Inhibition of PCSK9 (unknown origin)
Sequence of Proprotein convertase subtilisin/kexin type 9 (Homo sapiens) (Q8NBP7 31-152 limits assumed): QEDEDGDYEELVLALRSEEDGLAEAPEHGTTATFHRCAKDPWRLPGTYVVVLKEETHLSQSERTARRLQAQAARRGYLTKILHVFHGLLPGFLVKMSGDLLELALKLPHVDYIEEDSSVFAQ
Sequence of Proprotein convertase subtilisin/kexin type 9 (Homo sapiens) (Q8NBP7 153-692 limits assumed): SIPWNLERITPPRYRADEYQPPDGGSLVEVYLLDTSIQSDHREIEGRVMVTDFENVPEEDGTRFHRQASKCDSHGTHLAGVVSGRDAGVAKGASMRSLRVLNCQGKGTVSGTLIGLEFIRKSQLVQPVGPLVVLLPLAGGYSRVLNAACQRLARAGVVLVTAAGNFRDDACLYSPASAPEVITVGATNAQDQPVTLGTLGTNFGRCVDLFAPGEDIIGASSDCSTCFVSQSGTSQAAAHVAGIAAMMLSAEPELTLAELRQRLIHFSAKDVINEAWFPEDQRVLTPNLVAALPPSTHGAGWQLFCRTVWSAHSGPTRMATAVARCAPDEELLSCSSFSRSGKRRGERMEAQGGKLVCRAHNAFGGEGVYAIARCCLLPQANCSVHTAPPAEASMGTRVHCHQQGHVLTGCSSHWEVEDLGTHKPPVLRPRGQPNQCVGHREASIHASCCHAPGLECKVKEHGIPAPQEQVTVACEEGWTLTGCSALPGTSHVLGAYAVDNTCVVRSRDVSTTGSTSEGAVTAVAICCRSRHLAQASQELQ

Cannabinoid receptor 2 [15] = target: T1, Cannabinoid receptor 2; assay: Agonist activity at N-terminal HA-tagged human CB2 receptor expressed in HEK293 cells transfected with YFP-Epac-RLuc assessed as decrease in forskolin-stimulated cAMP level by BRET assay relative to control; assay type: functional, cell-based; in short: as §1
[16] = target: T3, Free fatty acid receptor 4 (Homo sapiens) (UniProt Q5NUL3); assay: Agonist activity at GPR120 (unknown origin); assay type: functional
T3 sequence (whole entry): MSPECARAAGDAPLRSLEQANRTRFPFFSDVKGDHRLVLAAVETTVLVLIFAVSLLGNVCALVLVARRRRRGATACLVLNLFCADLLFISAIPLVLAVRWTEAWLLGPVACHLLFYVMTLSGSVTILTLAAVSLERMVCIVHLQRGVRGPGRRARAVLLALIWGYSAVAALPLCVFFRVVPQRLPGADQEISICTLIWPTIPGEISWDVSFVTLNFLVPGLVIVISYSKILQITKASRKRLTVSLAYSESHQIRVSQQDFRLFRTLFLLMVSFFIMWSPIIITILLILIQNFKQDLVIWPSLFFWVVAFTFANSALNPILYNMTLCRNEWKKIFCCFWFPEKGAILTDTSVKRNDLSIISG

Cannabinoid receptor 2 [17] = target: T1, Cannabinoid receptor 2; assay: Agonist activity at N-terminal HA-tagged human CB2 receptor expressed in HEK293 cells transfected with YFP-Epac-RLuc assessed as decrease in forskolin-stimulated cAMP level by BRET assay; assay type: functional, cell-based; in short: as §1
[18] = target: Interleukin-17A (Homo sapiens) (UniProt Q16552); assay: Inhibition of IL-17 (unknown origin) assessed as disruption of IL-17 protein-protein interaction
Sequence of Interleukin-17A (Homo sapiens) (Q16552 whole entry): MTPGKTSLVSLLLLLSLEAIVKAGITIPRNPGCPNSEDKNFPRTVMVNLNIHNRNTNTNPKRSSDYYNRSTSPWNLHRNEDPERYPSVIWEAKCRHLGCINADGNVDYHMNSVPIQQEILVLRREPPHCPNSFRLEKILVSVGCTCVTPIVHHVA

[19] = target: T4, Potassium voltage-gated channel subfamily KQT member 3 (Homo sapiens) (UniProt O43525); assay: Agonist activity at KCNQ3 (unknown origin)
T4 sequence (whole entry): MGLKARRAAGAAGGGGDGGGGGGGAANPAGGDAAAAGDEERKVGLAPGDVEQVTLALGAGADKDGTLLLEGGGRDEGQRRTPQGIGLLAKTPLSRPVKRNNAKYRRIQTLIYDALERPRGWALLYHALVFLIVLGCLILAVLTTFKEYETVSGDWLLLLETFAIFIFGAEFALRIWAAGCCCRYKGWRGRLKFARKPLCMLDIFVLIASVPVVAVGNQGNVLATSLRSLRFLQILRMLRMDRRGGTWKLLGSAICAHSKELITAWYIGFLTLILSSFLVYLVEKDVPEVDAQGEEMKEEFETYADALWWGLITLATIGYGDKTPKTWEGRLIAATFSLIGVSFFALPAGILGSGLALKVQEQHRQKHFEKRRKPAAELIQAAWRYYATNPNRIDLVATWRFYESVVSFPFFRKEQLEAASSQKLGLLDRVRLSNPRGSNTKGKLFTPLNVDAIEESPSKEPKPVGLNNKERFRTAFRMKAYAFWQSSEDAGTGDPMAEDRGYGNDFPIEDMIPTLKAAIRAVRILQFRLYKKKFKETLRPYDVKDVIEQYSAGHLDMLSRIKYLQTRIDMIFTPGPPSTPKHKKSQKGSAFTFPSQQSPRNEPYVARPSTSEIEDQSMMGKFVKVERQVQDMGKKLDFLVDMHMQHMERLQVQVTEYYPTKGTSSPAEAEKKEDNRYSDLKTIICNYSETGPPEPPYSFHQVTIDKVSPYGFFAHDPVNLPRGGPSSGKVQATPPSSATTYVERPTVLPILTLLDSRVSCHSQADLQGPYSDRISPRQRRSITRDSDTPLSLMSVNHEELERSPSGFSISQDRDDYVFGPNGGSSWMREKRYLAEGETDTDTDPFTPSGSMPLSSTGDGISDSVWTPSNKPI

Cannabinoid receptor 2 [20] = target: T1, Cannabinoid receptor 2; assay: Agonist activity at N-terminal HA-tagged human CB2 receptor expressed in HEK293 cells transfected with YFP-Epac-RLuc assessed as decrease in forskolin-stimulated cAMP level at 10 uM by BRET assay; assay type: functional, cell-based; in short: as §4
Cannabinoid receptor 1 [21] = target: T2, Cannabinoid receptor 1; assay: Agonist activity at N-terminal HA-tagged human CB1 receptor expressed in HEK293 cells transfected with YFP-Epac-RLuc assessed as decrease in forskolin-stimulated cAMP level by BRET assay; assay type: functional, cell-based; in short: as §1
[22] = target: Potassium voltage-gated channel subfamily KQT member 2 (Homo sapiens) (UniProt O43526); assay: Agonist activity at KCNQ2 (unknown origin)
Sequence of Potassium voltage-gated channel subfamily KQT member 2 (Homo sapiens) (O43526 whole entry): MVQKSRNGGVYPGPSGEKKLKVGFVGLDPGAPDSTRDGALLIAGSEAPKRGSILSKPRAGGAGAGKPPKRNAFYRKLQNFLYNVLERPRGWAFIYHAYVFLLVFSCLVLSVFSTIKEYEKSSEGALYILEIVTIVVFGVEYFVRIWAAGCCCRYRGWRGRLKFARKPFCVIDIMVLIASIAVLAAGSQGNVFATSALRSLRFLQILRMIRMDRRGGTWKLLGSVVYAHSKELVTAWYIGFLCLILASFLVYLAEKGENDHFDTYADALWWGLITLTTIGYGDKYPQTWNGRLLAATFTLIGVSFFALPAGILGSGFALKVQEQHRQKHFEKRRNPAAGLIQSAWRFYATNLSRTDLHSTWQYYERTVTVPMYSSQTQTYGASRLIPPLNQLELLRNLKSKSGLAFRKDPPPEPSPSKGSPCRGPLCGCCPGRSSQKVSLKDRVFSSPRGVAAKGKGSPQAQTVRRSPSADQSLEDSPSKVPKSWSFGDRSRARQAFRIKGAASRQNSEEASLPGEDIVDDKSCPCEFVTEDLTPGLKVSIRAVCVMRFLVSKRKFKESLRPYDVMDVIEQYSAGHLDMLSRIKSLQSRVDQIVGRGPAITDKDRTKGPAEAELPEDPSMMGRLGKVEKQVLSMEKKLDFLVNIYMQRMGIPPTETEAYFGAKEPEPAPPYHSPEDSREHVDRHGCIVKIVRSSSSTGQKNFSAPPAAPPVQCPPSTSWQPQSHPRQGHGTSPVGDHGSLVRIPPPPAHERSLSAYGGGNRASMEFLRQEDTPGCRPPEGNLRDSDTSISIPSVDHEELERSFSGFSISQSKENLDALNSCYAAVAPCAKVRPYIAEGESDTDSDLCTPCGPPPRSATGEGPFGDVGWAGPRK

[23] = target: T5, Nicotinamide N-methyltransferase (Homo sapiens) (UniProt P40261); assay: Inhibition of NNMT (unknown origin)
T5 sequence (whole entry): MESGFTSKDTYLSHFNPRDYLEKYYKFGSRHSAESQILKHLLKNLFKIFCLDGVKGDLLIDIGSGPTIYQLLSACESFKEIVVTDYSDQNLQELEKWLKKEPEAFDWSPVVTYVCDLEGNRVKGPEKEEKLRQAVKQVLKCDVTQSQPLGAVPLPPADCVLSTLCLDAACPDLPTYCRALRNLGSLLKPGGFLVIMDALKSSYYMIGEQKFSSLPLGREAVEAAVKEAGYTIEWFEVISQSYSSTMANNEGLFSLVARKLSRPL

Leishmania donovani = assay: Growth inhibition of Leishmania donovani; assay type: functional, organism-based

T1 sequence (P34972 whole entry): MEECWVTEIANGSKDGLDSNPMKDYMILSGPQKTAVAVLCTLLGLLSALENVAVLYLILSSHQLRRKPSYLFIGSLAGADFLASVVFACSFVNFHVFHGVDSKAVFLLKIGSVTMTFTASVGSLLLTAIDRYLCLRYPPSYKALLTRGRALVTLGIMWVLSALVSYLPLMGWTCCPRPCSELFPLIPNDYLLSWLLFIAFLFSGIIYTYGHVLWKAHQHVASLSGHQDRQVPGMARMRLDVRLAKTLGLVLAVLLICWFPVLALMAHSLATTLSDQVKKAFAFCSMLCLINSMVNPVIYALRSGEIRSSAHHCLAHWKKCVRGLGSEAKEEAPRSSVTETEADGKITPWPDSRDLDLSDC

Row | SMILES | IC50 (Cannabinoid receptor 2 [1]) [nM] | inhibition (Cannabinoid receptor 1 [2]) [%] | Ki (Cannabinoid receptor 1 [3]) [nM] | Activity (HEK293 [4]) [%] | Activity (Cannabinoid receptor 1 [5]) | Ki (Cannabinoid receptor 2 [6]) [nM] | Emax (Cannabinoid receptor 2 [7]) [%] | Emax (Cannabinoid receptor 1 [8]) [%] | Activity (Cannabinoid receptor 2 [9]) | inhibition (Cannabinoid receptor 2 [10]) [%] | Activity (HEK293 [11]) [%] | further results
1 | COc1ccc(C(=O)c2cn(CC3CCOCC3)c3c(OCCCCC(=O)O)cccc23)cc1 | > 10000 | > 50 | > 10000 | 105.6 | Active | 1310 | 124 | 82.5 | Active | > 50 | 129.1 | 
2 | Cc1ccc(Cn2nc(C(=O)N[C@@H]3C(C)(C)[C@@H]4CC[C@@]3(C)C4)cc2-c2ccc(Cl)c(C)c2)cc1 |  |  |  | 99.8 |  |  | 212 |  |  |  | 94.5 | Activity (Cannabinoid receptor 1 [12]): inactive; Emax (Cannabinoid receptor 1 [13]): inactive
3 | CCCOc1cccc2c(C(=O)c3ccc(OC)cc3)cn(CC3CCOCC3)c12 | 30.6 | > 50 | 505 | 105.4 |  | 5.7 | 263 |  | Active | > 50 | 133.9 | Activity (Cannabinoid receptor 1 [12]): inactive; Emax (Cannabinoid receptor 1 [13]): inactive
4 | COc1ccc(C(=O)c2cn(CC3CCOCC3)c3ccc(O)cc23)cc1 |  | > 50 | 1410 | 105.5 | Active | 120 |  | 62.2 |  | > 50 | 109.6 | inhibition [14]: inactive; Emax (Cannabinoid receptor 2 [15]): 65.7%; Activity [16]: inactive; EC50 (Cannabinoid receptor 2 [17]): 4.4 nM; inhibition [18]: inactive; Activity [19]: inactive; Activity (Cannabinoid receptor 2 [20]): Active; EC50 (Cannabinoid receptor 1 [21]): 62.9 nM; Activity [22]: inactive; inhibition [23]: inactive; growth inhibition (GI) (Leishmania donovani): inactive
5 | COc1ccc(C(=O)c2cn(CC3CCOCC3)c3c(O)cccc23)cc1 | 272 | > 50 | 3580 | 104.3 | Active | 53.9 | 190 | 64.3 | Active | > 50 | 135.3 | inhibition [14]: inactive; Activity [16]: inactive; inhibition [18]: inactive; Activity [19]: inactive; EC50 (Cannabinoid receptor 1 [21]): 632 nM; Activity [22]: inactive; inhibition [23]: inactive; growth inhibition (GI) (Leishmania donovani): inactive
6 | COc1ccc(C(=O)c2cn(CC3CCOCC3)c3c(OCCCCCCNC(C)=O)cccc23)cc1 | > 10000 | > 50 | 3920 | 114.8 | Active | 1970 | 151 | 74.3 | Active | > 50 | 128 | 
7 | COC(=O)CCCCOc1cccc2c(C(=O)c3ccc(OC)cc3)cn(CC3CCOCC3)c12 | > 10000 | > 50 | 1580 | 124.3 | Active | 201 | 166 | 77.8 | Active | > 50 | 160.6 | 

From ChEMBL document CHEMBL4251662, “Alkyl indole-based cannabinoid type 2 receptor tools: Exploration of linker and fluorophore attachment” (Eur J Med Chem, 2018)
